# Published values gathered from unrelated publications.
# Target: Tyrosine-protein kinase Fes/Fps (FES, Homo sapiens, UniProt P07332)
Compound,test,conditions,remaining binding [%]
F[C@@H]1CCN(c2nccc(-c3cnn4ncccc34)n2)C1,binding,1 µM,77
O=C(NCC1CCOCC1)c1n[nH]cc1NC(=O)c1c(F)cccc1F,"binding, competition with immobilised ligand",1 µM,100
C[C@@H]1CCN(c2nccc(-c3cnn4ncccc34)n2)C1,binding,1 µM,100
CNC(=O)[C@@H]1CC[C@@H](n2c(-c3ccc4cnccc4c3)nc3ccc(C(=O)NCc4cccc(C(N)=O)c4)cc32)C1,"binding, competition with immobilised ligand",1 µM,86
COCCOc1nc(-c2ccc(Cl)nc2)nc2c1CN(C(=O)c1ncn3ccccc13)CC2,"cell-free assay, competition with immobilised ligand",0.1 µM,100
COc1cnc(Nc2cccc(S(N)(=O)=O)c2)nc1N1CCN(c2ccccc2)CC1,"binding, competition with immobilised ligand",1 µM,100
CCN1CCN(Cc2ccc(C(=O)Nc3ccc(C)c(Oc4ccc5c(c4)CC(=O)N5)c3)cc2C(F)(F)F)CC1,"binding, competition with immobilised ligand",1 µM,97
COc1ncc2cc3ccccc3nc2c1C#N,"cell-free assay, competition with immobilised ligand",5 µM,100
CC(C)(O)c1cncc(-c2nc3ccc(F)cc3n2C2CC2)c1,"cell-free assay, competition with immobilised ligand",1 µM,100
Cc1cnn2ncc(-c3ccnc(N(C)C)n3)c2c1,binding,1 µM,93
O=C(c1ccc(Nc2ncc(Cl)c(-c3cc4ccccc4s3)n2)cc1)N1CCC(N2CCCC2)CC1,"binding, competition with immobilised ligand",1 µM,74
CNC(=O)Nc1ccc2c(c1)[C@@]1(CC2)OC(=O)N(CC(=O)N(Cc2ccc(F)cc2)[C@@H](C)C(F)(F)F)C1=O,"cell-free assay, competition with immobilised ligand",1 µM,85
N[C@@H]1CCN(c2nccc(-c3cnn4ncccc34)n2)C1,binding,1 µM,100
O=C(c1ccc(Nc2nccc(-c3cc4ccccc4s3)n2)cc1)N1CCC(N2CCCC2)CC1,"binding, competition with immobilised ligand",1 µM,93
O=C(O)[C@H]1[C@H](Cn2nnc3ccccc3c2=O)CC[C@@H]1C(=O)c1ccc(OCCC2CCOCC2)cc1,"cell-free assay, competition with immobilised ligand",1 µM,100
Nc1ncc2c(n1)-c1c([nH]c3ccc(C#CC4CC4)cc13)CCCC2,"binding, competition with immobilised ligand",1 µM,100
CN(CCCC(F)(F)F)c1nccc(-c2cnn3ncccc23)n1,binding,1 µM,95
COc1cc(-c2cn(C3CCc4c(F)cccc4N(CC(F)(F)F)C3=O)nn2)ccc1-n1cnc(C)c1 (stereo not shown),"cell-free assay, competition with immobilised ligand",1 µM,100
CN(C)c1nccc(-c2cnn3ncccc23)n1,binding,1 µM,100
O=C(NCCCN1CCOCC1)c1ccc(Nc2ncc(Cl)c(-c3ccc(Cl)s3)n2)cc1,"binding, competition with immobilised ligand",1 µM,62
Cc1c(NC(=O)c2cc(C(N)=O)nc3cc(F)ccc23)c(C(F)(F)F)nn1Cc1ccc(C(C)(C)C)cc1,"cell-free assay, competition with immobilised ligand",1 µM,100
CN(c1nccc(-c2cnn3ncccc23)n1)C1CC1,binding,1 µM,100
